Activity calls are given as the source filed them. No cut-off for these calls is given here.
Experiments:
HL-60 [1] = assay: Cytotoxicity against human HL60 cells assessed as decrease in cell viability after 48 hrs […]; format: functional; settings: HL-60, 48 h, read-out: LD50 (the source's name)
Outline: (§1)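 AML cell lines seeded at 0.5 million cells/mL (counted by Trypan Blue exclusion) and exposed to varying concentrations in triplicate for 48 h. Read-out by flow cytometry after annexin V (FITC or PE) and 7-AAD staining, at least 50 000 events per condition; annexin V/7AAD double-negative cells scored viable. Value reported as LD50.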

Kasumi 1 [2] = assay: Cytotoxicity against human Kasumi-1 cells assessed as decrease in cell viability after 48 hrs by […]; format: functional; settings: Kasumi 1, 48 h, read-out: LD50 (the source's name); outline: as §1
KG-1 [3] = assay: Cytotoxicity against human KG1 cells assessed as decrease in cell viability after 48 hrs […]; format: functional; settings: KG-1, 48 h, read-out: LD50 (the source's name); outline: as §1
MOLM-13 [4] = assay: Cytotoxicity against human MOLM13 cells assessed as decrease in cell viability after 48 hrs […]; format: functional; settings: MOLM-13, 48 h, read-out: LD50 (the source's name); outline: as §1
MV4-11 [5] = assay: Cytotoxicity against human MV4-11 cells assessed as decrease in cell viability after 48 hrs […]; format: functional; settings: MV4-11, 48 h, read-out: LD50 (the source's name); outline: as §1
THP-1 [6] = assay: Cytotoxicity against human THP1 cells assessed as decrease in cell viability after 48 hrs […]; format: functional; settings: THP-1, 48 h, read-out: LD50 (the source's name); outline: as §1
TUR [7] = assay: Cytotoxicity against human TUR cells assessed as decrease in cell viability after 48 hrs […]; format: functional; settings: read-out: LD50 (the source's name); outline: as §1
U-937 [8] = assay: Cytotoxicity against human U937 cells assessed as decrease in cell viability after 48 hrs […]; format: functional; settings: U-937, 48 h, read-out: LD50 (the source's name); outline: as §1
MOLM-13 [9] = assay: Upregulation of heme oxygenase 1 in human MOLM13 cells at 20 uM after 6 hrs by qRT-PCR analysis; format: functional, cell-based
Outline: (§2)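 MOLM-13 cells at 0.5 million/mL were treated 6 h with 20 μM compound, then total RNA was extracted. One-step TaqMan RT-qPCR was run: RT 48 °C 15 min, then 95 °C 10 min, then 40 cycles of 95 °C 15 s and 60 °C 1 min. Singleplex reactions were in triplicate, with fold change by the 2^-ΔΔCt method.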

MOLM-13 [10] = assay: Upregulation of HSPA1A in human MOLM13 cells at 20 uM after 6 hrs by qRT-PCR analysis; format: functional, cell-based; outline: as §2
MOLM-13 [11] = assay: Downregulation of NF-kappaB1A transcription in human MOLM13 cells at 20 uM after 6 hrs by qRT-PCR analysis; format: functional, cell-based; outline: as §2
Homo sapiens [12] = organism: Homo sapiens; assay: Inhibition of NF-kappaB p65 phosphorylation in human MOLM13 cells at 5 to 20 uM after 6 hrs by Western blot analysis; format: cell-based
Outline: (§3)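 MOLM-13 cells at 0.5 million/mL were treated 6 h and lysed on ice for 30 min in Tris pH 7.5/NaCl/Triton/SDS buffer with phosphatase and protease inhibitors. Lysates were run on 10% SDS-PAGE and blotted to PVDF. Membranes were probed separately for phospho-p65 and total p65 at 4 °C overnight, detected with IRDye secondaries by infrared imaging, with total p65 as loading control.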

MOLM-13 [13] = assay: Effect on total NF-kappaB p65 level in human MOLM13 cells at 5 to 20 uM after 6 hrs by Western blot analysis; format: cell-based; settings: molm-13, 6 h; outline: as §3
Homo sapiens [14] = organism: Homo sapiens; assay: Inhibition of NF-kappaB DNA binding activity in human MOLM13 cells by ELISA; format: cell-based
Outline: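 p65 DNA-binding ELISA in MOLM-13 cells, with TNFα as positive control, run in triplicate.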

Homo sapiens [15] = organism: Homo sapiens; assay: Inhibition of NF-kappaB in human MOLM13 cells assessed as CDK6 gene expression at 10 to 20 uM after 6 hrs by Western blot analysis; format: cell-based
Homo sapiens [16] = organism: Homo sapiens; assay: Inhibition of NF-kappaB in human MOLM13 cells assessed as MYB gene expression at 10 to 20 uM after 6 hrs by Western blot analysis; format: cell-based
KB = assay: Cytotoxicity against human KB cells assessed as decrease in cell viability after 72 hrs by MTT assay; format: functional, cell-based
HeLa S3 = assay: Cytotoxicity against human HeLaS3 cells assessed as decrease in cell viability after 72 to 96 hrs by MTT assay; format: functional, cell-based
MCF7 = assay: Cytotoxicity against human MCF7 cells assessed as decrease in cell viability after 72 to 96 hrs by MTT assay; format: functional, cell-based
Bone marrow cell [17] = assay: Cytotoxicity against human bone marrow cells assessed as decrease in cell viability at 20 uM after 48 hrs by annexin V-FITC/7-AAD staining based flow cytometry relative to control
Outline: (§4)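 Bone marrow and peripheral blood mononuclear cells from healthy donors were isolated by Ficoll density gradient. They were held 1 h in serum-free medium with rhFLT-3 ligand 50 ng/mL, rhSCF 50 ng/mL, rhIL-3 20 ng/mL and rhIL-6 20 ng/mL before drug. Treatment ran 48 h, and viability was read by annexin V/7-AAD flow cytometry relative to untreated control.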

PBMC [18] = assay: Cytotoxicity against human peripheral blood mononuclear cells assessed as decrease in cell viability at 20 uM after 48 hrs by annexin V-FITC/7-AAD staining based flow cytometry relative to control; outline: as §4
HL-60 [19] = assay: Cytotoxicity against human HL60 cells assessed as decrease in cell viability at 20 uM after 48 hrs by annexin V-FITC/7-AAD staining based flow cytometry relative to control; format: functional
Outline: (§5)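 AML cell lines kept at 0.5 million cells/mL and treated in triplicate for 48 h. Cells were stained with annexin V (FITC or PE) plus 7-AAD, and at least 50 000 events were recorded per condition by flow cytometry. Annexin V-/7-AAD- cells were scored viable, with viability taken relative to untreated control.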

Kasumi 1 [20] = assay: Cytotoxicity against human Kasumi-1 cells assessed as decrease in cell viability at 20 uM after 48 hrs by annexin V-FITC/7-AAD staining based flow cytometry relative to control; format: functional; outline: as §5
KG-1 [21] = assay: Cytotoxicity against human KG1 cells assessed as decrease in cell viability at 20 uM after 48 hrs by annexin V-FITC/7-AAD staining based flow cytometry relative to control; format: functional; outline: as §5
MOLM-13 [22] = assay: Cytotoxicity against human MOLM13 cells assessed as decrease in cell viability at 20 uM after 48 hrs by annexin V-FITC/7-AAD staining based flow cytometry relative to control; format: functional; outline: as §5
MV4-11 [23] = assay: Cytotoxicity against human MV4-11 cells assessed as decrease in cell viability at 20 uM after 48 hrs by annexin V-FITC/7-AAD staining based flow cytometry relative to control; format: functional; outline: as §5
THP-1 [24] = assay: Cytotoxicity against human THP1 cells assessed as decrease in cell viability at 20 uM after 48 hrs by annexin V-FITC/7-AAD staining based flow cytometry relative to control; format: functional; outline: as §5
TUR [25] = assay: Cytotoxicity against human TUR cells assessed as decrease in cell viability at 20 uM after 48 hrs by annexin V-FITC/7-AAD staining based flow cytometry relative to control; format: functional; outline: as §5
U-937 [26] = assay: Cytotoxicity against human U937 cells assessed as decrease in cell viability at 20 uM after 48 hrs by annexin V-FITC/7-AAD staining based flow cytometry relative to control; format: functional; outline: as §5
Leukemia cell = assay: Cytotoxicity against primary leukemia cells isolated from human AML patient assessed as cell death after 48 hrs by […]; format: functional; settings: read-out: LD50 (the source's name)
Bone marrow cell [27] = assay: Cytotoxicity against human bone marrow cells assessed as decrease in cell viability at 50 uM after 48 hrs by annexin V-FITC/7-AAD staining based flow cytometry relative to control; outline: as §4
PBMC [28] = assay: Cytotoxicity against human peripheral blood mononuclear cells assessed as decrease in cell viability at 50 uM after 48 hrs by annexin V-FITC/7-AAD staining based flow cytometry relative to control; outline: as §4

C=C1C(=O)O[C@@H]2[C@@H]1CC/C(C)=C/CC[C@]1(C)O[C@H]21
CC50 (HL-60 [1]): 13.9 µM
CC50 (Kasumi 1 [2]): 3.6 µM
CC50 (KG-1 [3]): > 20 µM
CC50 (MOLM-13 [4]): 3.4 µM
CC50 (MV4-11 [5]): 8.6 µM
CC50 (THP-1 [6]): > 20 µM
CC50 (TUR [7]): 7.4 µM
CC50 (U-937 [8]): 8.4 µM
Activity (MOLM-13 [9]): Active
Activity (MOLM-13 [10]): Active
Activity (MOLM-13 [11]): Active
inhibition (Homo sapiens [12]): Active
Activity (MOLM-13 [13]): Non-Toxic
inhibition (Homo sapiens [14]): Active
inhibition (Homo sapiens [15]): Active
inhibition (Homo sapiens [16]): Active

C=C1C(=O)O[C@@H]2[C@H]3C(C)=CC(=O)C3=C(C)CC[C@@H]12 [DEHYDROLEUCODIN]
IC50 (KB): 5.3 µM
IC50 (HeLa S3): 10 µM
IC50 (MCF7): 5 µM
CC50 (HL-60 [1]): 14.1 µM
CC50 (Kasumi 1 [2]): 12.9 µM
CC50 (KG-1 [3]): 18.7 µM
CC50 (MOLM-13 [4]): 12.6 µM
CC50 (MV4-11 [5]): 5 µM
CC50 (THP-1 [6]): 16.8 µM
CC50 (TUR [7]): 12.2 µM
CC50 (U-937 [8]): 18.9 µM
Activity (Bone marrow cell [17]): Non-Toxic
Activity (PBMC [18]): Non-Toxic
Activity (HL-60 [19]): Active
Activity (Kasumi 1 [20]): Active
Activity (KG-1 [21]): Active
Activity (MOLM-13 [22]): Active
Activity (MV4-11 [23]): Active
Activity (THP-1 [24]): Active
Activity (TUR [25]): Active
Activity (U-937 [26]): Active
Activity (MOLM-13 [9]): Active
Activity (MOLM-13 [10]): Active
Activity (MOLM-13 [11]): Active
inhibition (Homo sapiens [12]): Active
Activity (MOLM-13 [13]): Non-Toxic
inhibition (Homo sapiens [14]): Active
inhibition (Homo sapiens [15]): Active
inhibition (Homo sapiens [16]): Active
CC50 (Leukemia cell): 9.4 µM

CC1=CC(=O)C2=C(C)CC[C@@H]3[C@H](OC(=O)[C@H]3C)[C@@H]12 [DESACETOXYMATRICARIN]
CC50 (HL-60 [1]): > 20 µM
CC50 (Kasumi 1 [2]): > 20 µM
CC50 (KG-1 [3]): > 20 µM
CC50 (MOLM-13 [4]): > 20 µM
CC50 (MV4-11 [5]): > 20 µM
CC50 (THP-1 [6]): > 20 µM
CC50 (TUR [7]): > 20 µM
CC50 (U-937 [8]): > 20 µM
Activity (Bone marrow cell [27]): Non-Toxic
Activity (PBMC [28]): Non-Toxic
Activity (MOLM-13 [9]): Active
Activity (MOLM-13 [10]): Active
Activity (MOLM-13 [11]): Active
inhibition (Homo sapiens [14]): inactive
